Experimental data taken from article PMC8223195 (Molecular Diversity, 2021).

Tests used:
[1] = tested on: hCoV-229E; format: cell-based, human corona virus 229E; details: […]; (*) mean of three independent experiments ± SEM
[2] = tested on: LN-229 (glioblastoma); experiment: IncuCyte real-time proliferation assay, LN-229; format: cell-based; details: LN-229, 72 h; * mean of two independent experiments ± SEM
[3] = tested on: Capan-1 (pancreatic adenocarcinoma); experiment: IncuCyte real-time proliferation assay, Capan-1; format: cell-based; details: Capan-1, 72 h; * mean of two independent experiments ± SEM
[4] = tested on: HCT-116 (colorectal carcinoma); experiment: IncuCyte real-time proliferation assay, HCT-116; format: cell-based; details: HCT-116, 72 h; * mean of two independent experiments ± SEM
[5] = tested on: NCI-H460 (lung carcinoma); experiment: IncuCyte real-time proliferation assay, NCI-H460; format: cell-based; details: NCI-H460, 72 h; * mean of two independent experiments ± SEM
[6] = tested on: DND-41 (acute lymphoblastic leukemia); experiment: IncuCyte real-time proliferation assay, DND-41; format: cell-based; details: DND-41, 72 h; * mean of two independent experiments ± SEM
[7] = tested on: HL-60 (acute myeloid leukemia); experiment: IncuCyte real-time proliferation assay, HL-60; format: cell-based; details: HL-60, 72 h; * mean of two independent experiments ± SEM
[8] = tested on: K-562 (chronic myeloid leukemia); experiment: IncuCyte real-time proliferation assay, K-562; format: cell-based; details: K-562, 72 h; * mean of two independent experiments ± SEM
[9] = tested on: Z-138 (non-Hodgkin lymphoma); experiment: IncuCyte real-time proliferation assay, Z-138; format: cell-based; details: Z-138, 72 h; * mean of two independent experiments ± SEM
[10] = tested on: peripheral blood mononuclear cells (PBMCs); experiment: In vitro apoptosis induction assay in PBMC; format: cell-based; details: 72 h
Outline: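 Counter-screen on normal PBMCs from two healthy donors. Cells were exposed to graded test-compound concentrations with Caspase-3/7 Green Reagent added. Activated intracellular caspase-3/7 cleaves the reagent at its DEVD motif, marking apoptotic cells. Propidium iodide staining separated dead from live cells. Read-out: numbers of apoptotic and dead cells.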

[11] = tested on: alpha-tubulin in HEp-2 cells; experiment: Tubulin immune fluorescence staining in HEp-2 cells; format: cell-based, human; details: HEp-2 cells treated for 3 h
[12] = tested on: HEL 299 cells

## COc1ccc(C(=O)C2Sc3nnc(-n4nc(C)cc4C)n3NC2c2ccco2)cc1 (racemic) [Compound 5q, ( ±)-(3-(3,5-Dimethyl-1H-pyrazol-1-yl)-6-(furan-2-yl)-6,7-dihydro-5H-[1,2,4]triazolo[3,4-b][1,3,4]thiadiazin-7-yl)(4-methoxyphenyl)methanone]
[1]
  EC50: > 100 µM
[2]
  IC50: 700 ± 90 nM
[3]
  IC50: 1100 ± 700 nM
[4]
  IC50: 1000 ± 400 nM
[5]
  IC50: 2500 ± 200 nM
[6]
  IC50: 600 ± 200 nM
[7]
  IC50: 2000 ± 400 nM
[8]
  IC50: 2300 ± 1600 nM
[9]
  IC50: 400 ± 5 nM
[10]; PBMC from two healthy donors, 100 to 0.16 µM
  viability of normal PBMCs: did not inhibit the viability
[10]; PBMC, 100 µM, caspase-3/7 and PI
  number of apoptotic and dead cells: small increase in the number of apoptotic and dead cells
[11]
  polymerization of tubulin: inhibit the polymerization of tubulin in a dose-dependent manner
[12]
  CC50: < 800 nM
